For one compound, CI and Activity results are on record in ChEMBL document CHEMBL4014350, “Alkoxyurea-Based Histone Deacetylase Inhibitors Increase Cisplatin Potency in Chemoresistant Cancer Cell Lines” (J Med Chem, 2017).

Assay [1] concerns CAL-27. Briefly: Potentiation of 2 uM cisplatin-induced cytotoxicity against human CAL27 cells assessed as decrease in cell viability by measuring combination index at 900 uM preincubated for 48 hrs followed by cisplatin treatment measured after 72 hrs by MTT assay. In kind it is functional. The note with it: in the assay text read “at 900 nM” for “at 900 uM”. A digest of the protocol: (§1)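 HDAC inhibitor was added 48 h before cisplatin, then cells were exposed to cisplatin for 72 h and viability was read by MTT assay. Combination index was computed by the Chou–Talalay method: CI > 1 is antagonism, CI = 1 additive, CI < 0.9 synergism. Points with fraction affected below 0.20 were flagged.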
Background: Tetrazolium dyes change colour on reduction, which living cells bring about.

For assay [2], the target named is T1, Histone deacetylase 1/6 (Homo sapiens) (UniProt Q13547+Q9UBN7). Nature of the assay: Inhibition of HDAC1/HDAC6 in human Cal27CisR cells assessed as potentiation of 10 uM cisplatin-induced cytotoxicity by measuring combination index at 1000 nM preincubated for 48 hrs followed by cisplatin treatment measured after 72 hrs by MTT assay.
In assay [3] the target is T1, Histone deacetylase 1/6 (Homo sapiens). Briefly: Inhibition of HDAC1/HDAC6 in human Cal27CisR cells assessed as potentiation of 1 uM cisplatin-induced cytotoxicity by measuring combination index at 1000 uM preincubated for 48 hrs followed by cisplatin treatment measured after 72 hrs by MTT assay. In kind it is cell-based. The gist of the method:
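Cal27CisR cells preincubated 48 h with the HDAC inhibitor, then exposed to cisplatin for 72 h. Viability read by MTT. Combination index calculated by the Chou–Talalay method: CI > 1 antagonism, CI = 1 additive, CI < 0.9 synergism. Points with fraction affected below 0.20 are flagged. Values are the mean of three experiments.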

Assay [4] shares this target. Nature of the assay: Inhibition of HDAC1/HDAC6 in human Cal27CisR cells assessed as potentiation of 3.16 uM cisplatin-induced cytotoxicity by measuring combination index at 1000 nM preincubated for 48 hrs followed by cisplatin treatment measured after 72 hrs by MTT assay.
Assay [5] shares this target. Briefly: Inhibition of HDAC1/HDAC6 in human Cal27CisR cells assessed as potentiation of 5 uM cisplatin-induced cytotoxicity by measuring combination index at 2000 uM preincubated for 48 hrs followed by cisplatin treatment measured after 72 hrs by MTT assay. It counts as cell-based. The gist of the method: (§2)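 Cal27 and cisplatin-resistant Cal27CisR cells were preincubated with the HDAC inhibitor for 48 h, then given cisplatin in combination. Viability was read by MTT after 72 h. The combination index was computed by the Chou–Talalay method: CI > 1 is antagonism, CI = 1 is additive, and CI < 0.9 is synergism. Points with fraction affected below 0.20 were flagged.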

The subject of assay [6] is CAL-27. Briefly: Potentiation of 5 uM cisplatin-induced cytotoxicity against human CAL27 cells assessed as decrease in cell viability by measuring combination index at 2000 uM preincubated for 48 hrs followed by cisplatin treatment measured after 72 hrs by MTT assay. In kind it is functional. Particulars: in the assay text read “at 2000 nM” for “at 2000 uM”. The gist of the method: as §1

Assay [7] concerns the target T1, Histone deacetylase 1/6 (Homo sapiens). Briefly: Inhibition of HDAC1/HDAC6 in human Cal27CisR cells assessed as potentiation of 3.16 uM cisplatin-induced cytotoxicity by measuring combination index at 1500 nM preincubated for 48 hrs followed by cisplatin treatment measured after 72 hrs by MTT assay.
For assay [8] the target is unchanged. Nature of the assay: Inhibition of HDAC1/HDAC6 in human Cal27CisR cells assessed as potentiation of 5 uM cisplatin-induced cytotoxicity by measuring combination index at 1500 uM preincubated for 48 hrs followed by cisplatin treatment measured after 72 hrs by MTT assay. It counts as cell-based. The gist of the method: as §2
The subject of assay [9] is CAL-27. Nature of the assay: Potentiation of 0.316 uM cisplatin-induced cytotoxicity against human CAL27 cells assessed as decrease in cell viability by measuring combination index at 1000 uM preincubated for 48 hrs followed by cisplatin treatment measured after 72 hrs by MTT assay. In kind it is functional. The note with it: in the assay text read “at 1000 nM” for “at 1000 uM”. The gist of the method: as §2

For assay [10], the target named is T1, Histone deacetylase 1/6 (Homo sapiens). Briefly: Inhibition of HDAC1/HDAC6 in human Cal27CisR cells assessed as potentiation of 20 uM cisplatin-induced cytotoxicity by measuring combination index at 2000 nM preincubated for 48 hrs followed by cisplatin treatment measured after 72 hrs by MTT assay.
The test system of assay [11] is CAL-27. Briefly: Potentiation of cisplatin-induced apoptosis in human CAL27 cells at 1 uM preincubated for 48 hrs followed by cisplatin treatment for 6 hrs measured after 24 hrs by propidium iodide dye-based flow cytometry. It counts as functional, cell-based.
In assay [12] the test system is CAL-27. Nature of the assay: Potentiation of 0.316 uM cisplatin-induced cytotoxicity against human CAL27 cells assessed as decrease in cell viability measuring combination index at 2000 uM preincubated for 48 hrs followed by cisplatin treatment measured after 72 hrs by MTT assay. In kind it is functional. Particulars: in the assay text read “at 2000 nM” for “at 2000 uM”. The gist of the method:
as §2

The test system of assay [13] is CAL-27. Briefly: Potentiation of 0.5 uM cisplatin-induced cytotoxicity against human CAL27 cells assessed as decrease in cell viability by measuring combination index at 1500 uM preincubated for 48 hrs followed by cisplatin treatment measured after 72 hrs by MTT assay. In kind it is functional. The gist of the method: as §2
For assay [14], the target named is T1, Histone deacetylase 1/6 (Homo sapiens). Nature of the assay: Inhibition of HDAC1/HDAC6 in human Cal27CisR cells assessed as potentiation of 10 uM cisplatin-induced cytotoxicity by measuring combination index at 2000 nM preincubated for 48 hrs followed by cisplatin treatment measured after 72 hrs by MTT assay.
Assay [15] has the same target. Nature of the assay: Inhibition of HDAC1/HDAC6 in human Cal27CisR cells assessed as potentiation of 5 uM cisplatin-induced cytotoxicity by measuring combination index at 1000 uM preincubated for 48 hrs followed by cisplatin treatment measured after 72 hrs by MTT assay. In kind it is cell-based. A digest of the protocol: as §2
Assay [16] concerns CAL-27. Nature of the assay: Potentiation of 0.5 uM cisplatin-induced cytotoxicity against human CAL27 cells assessed as decrease in cell viability by measuring combination index at 2000 uM preincubated for 48 hrs followed by cisplatin treatment measured after 72 hrs by MTT assay. In kind it is functional. The gist of the method:
as §2

Molecules are shown by their SMILES. The source made the active and inactive calls. The rule behind the calls is not given here.

T1 sequence (Q13547 whole entry, looked up): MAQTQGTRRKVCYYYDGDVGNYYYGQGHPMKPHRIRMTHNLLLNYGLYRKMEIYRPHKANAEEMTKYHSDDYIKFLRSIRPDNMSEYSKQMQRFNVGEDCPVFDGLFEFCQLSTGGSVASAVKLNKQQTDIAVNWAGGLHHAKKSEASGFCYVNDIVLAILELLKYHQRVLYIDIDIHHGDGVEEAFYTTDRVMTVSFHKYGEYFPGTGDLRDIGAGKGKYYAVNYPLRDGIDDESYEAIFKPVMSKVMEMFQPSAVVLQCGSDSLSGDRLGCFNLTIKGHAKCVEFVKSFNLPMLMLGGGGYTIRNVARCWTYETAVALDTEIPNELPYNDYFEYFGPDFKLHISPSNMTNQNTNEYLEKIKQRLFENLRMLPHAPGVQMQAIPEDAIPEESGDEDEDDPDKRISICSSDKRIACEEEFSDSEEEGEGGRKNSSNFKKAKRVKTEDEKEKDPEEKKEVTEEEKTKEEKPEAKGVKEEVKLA
T1 sequence (Q9UBN7 whole entry, looked up): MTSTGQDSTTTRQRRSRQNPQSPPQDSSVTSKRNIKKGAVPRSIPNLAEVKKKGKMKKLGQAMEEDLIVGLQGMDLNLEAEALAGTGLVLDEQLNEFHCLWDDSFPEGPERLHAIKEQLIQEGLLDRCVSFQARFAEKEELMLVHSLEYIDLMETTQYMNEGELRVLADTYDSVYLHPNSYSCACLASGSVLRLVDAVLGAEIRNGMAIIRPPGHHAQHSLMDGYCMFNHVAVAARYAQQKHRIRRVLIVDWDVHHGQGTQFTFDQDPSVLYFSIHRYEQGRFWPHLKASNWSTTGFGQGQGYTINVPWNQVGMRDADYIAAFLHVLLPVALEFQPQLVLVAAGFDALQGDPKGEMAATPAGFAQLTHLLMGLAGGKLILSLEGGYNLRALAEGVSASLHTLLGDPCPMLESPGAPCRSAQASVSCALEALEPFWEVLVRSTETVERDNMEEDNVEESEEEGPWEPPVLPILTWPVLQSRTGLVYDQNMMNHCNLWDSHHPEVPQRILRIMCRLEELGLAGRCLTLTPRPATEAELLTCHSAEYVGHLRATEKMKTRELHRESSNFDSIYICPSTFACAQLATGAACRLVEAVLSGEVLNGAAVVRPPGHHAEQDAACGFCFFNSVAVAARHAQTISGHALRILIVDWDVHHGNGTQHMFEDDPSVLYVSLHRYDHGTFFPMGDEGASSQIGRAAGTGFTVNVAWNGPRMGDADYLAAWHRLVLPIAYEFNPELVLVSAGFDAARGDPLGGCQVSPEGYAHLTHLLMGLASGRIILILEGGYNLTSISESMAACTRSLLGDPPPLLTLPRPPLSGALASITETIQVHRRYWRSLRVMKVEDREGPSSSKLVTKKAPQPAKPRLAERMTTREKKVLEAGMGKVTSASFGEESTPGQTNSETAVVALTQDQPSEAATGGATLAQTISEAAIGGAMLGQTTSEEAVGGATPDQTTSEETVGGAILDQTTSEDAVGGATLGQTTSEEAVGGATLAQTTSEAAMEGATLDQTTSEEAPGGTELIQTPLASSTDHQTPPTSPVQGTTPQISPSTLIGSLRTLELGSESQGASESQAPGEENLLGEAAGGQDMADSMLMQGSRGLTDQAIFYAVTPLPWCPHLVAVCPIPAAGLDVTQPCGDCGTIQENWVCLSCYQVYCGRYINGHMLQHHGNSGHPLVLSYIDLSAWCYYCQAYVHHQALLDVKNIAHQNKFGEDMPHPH

For the compound `COc1cc(NC(=O)NOCCCCCC(=O)NO)c2ncccc2c1`, the CI in assay [1] was 0.4; in assay [2], 0.49; in assay [3], 0.85; in [4], 0.63; in assay [5] it was 0.59; in assay [6] it was 0.66. For the same compound, the CI is 0.52 in assay [7]; 0.47 in assay [8]; 0.77 in assay [9]; 0.68 in [10]; 0.92 in assay [12]; 0.74 in [13]. Besides, the CI was 0.65 in [14], 0.43 in assay [15] and 0.86 in [16]. Further, the result in [11] was Active.
